Here are results for 13 molecules from ChEMBL document CHEMBL1153488, “Discovery of (3-endo)-3-(2-cyano-2,2-diphenylethyl)-8,8-dimethyl-8-azoniabicyclo[3.2.1]octane bromide as an efficacious inhaled muscarinic acetylcholine receptor antagonist for the treatment of COPD” (Bioorg Med Chem Lett, 2009).

Assay [1] deals with T1, Muscarinic acetylcholine receptor M2 (Homo sapiens, UniProt P08172).
T1 sequence (P08172 whole entry): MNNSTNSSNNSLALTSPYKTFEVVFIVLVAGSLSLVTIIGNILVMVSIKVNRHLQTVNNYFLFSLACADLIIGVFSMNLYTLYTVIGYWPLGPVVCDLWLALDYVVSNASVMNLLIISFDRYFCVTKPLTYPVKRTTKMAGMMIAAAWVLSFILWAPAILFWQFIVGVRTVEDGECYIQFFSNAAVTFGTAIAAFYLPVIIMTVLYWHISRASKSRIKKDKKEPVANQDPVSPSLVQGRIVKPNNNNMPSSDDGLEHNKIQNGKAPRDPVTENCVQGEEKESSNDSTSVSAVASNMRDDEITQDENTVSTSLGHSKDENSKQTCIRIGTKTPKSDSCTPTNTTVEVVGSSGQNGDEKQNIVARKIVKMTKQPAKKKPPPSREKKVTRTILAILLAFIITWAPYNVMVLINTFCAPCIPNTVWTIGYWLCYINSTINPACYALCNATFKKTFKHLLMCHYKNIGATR
As to the kind of experiment: Antagonist activity against human cloned muscarinic M2 receptor expressed in CHO cells assessed as inhibition of acetylcholine-induced calcium mobilization by measuring ratio of acetylcholine EC50 in presence and absence of compound by FLIPR assay. The following applies: read-out: pA2 (converted). In kind it is functional, cell-based. In short, it runs like this: (§1)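 Run as pA2 determination on FLIPR in CHO cells expressing human M1 or M2 receptor: ACh concentration–response run with and without a single concentration of compound, calcium mobilization read, and the ratio of ACh EC50 values used to derive pA2.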
(In general: Calcium flux is commonly read through the fluorescence of an indicator in the cells.)

In assay [2] the target is T2, Muscarinic acetylcholine receptor M2 (Homo sapiens) (UniProt P08172).
T2 sequence (whole entry): T1 sequence (P08172 whole entry)
As to the kind of experiment: Agonist activity at human cloned muscarinic M2 receptor expressed in CHO cells assessed as effect on calcium mobilization by FLIPR. In kind it is functional, cell-based. The method in brief: (§2)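 CHO cells stably carrying cloned human M1, M2 or M3 receptor; compound applied alone and checked for direct receptor stimulation, read as calcium mobilization on a standard FLIPR protocol.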

The target of assay [3] is T3, Muscarinic acetylcholine receptor M3 (Homo sapiens, UniProt P20309). In words: Antagonist activity against human cloned muscarinic M3 receptor expressed in CHO cells assessed as inhibition of acetylcholine-induced calcium mobilization by measuring ratio of acetylcholine EC50 in presence and absence of compound by FLIPR assay. The format is functional, cell-based. The conditions noted are these: read-out: pA2 (converted). The method in brief:
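CHO cells expressing cloned human M3 receptor, stimulated with ACh. Calcium mobilization read by a standard FLIPR protocol. ACh EC50 was measured with and without a single concentration of compound, and pA2 was derived from the ratio of the EC50s.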
Target sequence in this assay (P20309 whole entry): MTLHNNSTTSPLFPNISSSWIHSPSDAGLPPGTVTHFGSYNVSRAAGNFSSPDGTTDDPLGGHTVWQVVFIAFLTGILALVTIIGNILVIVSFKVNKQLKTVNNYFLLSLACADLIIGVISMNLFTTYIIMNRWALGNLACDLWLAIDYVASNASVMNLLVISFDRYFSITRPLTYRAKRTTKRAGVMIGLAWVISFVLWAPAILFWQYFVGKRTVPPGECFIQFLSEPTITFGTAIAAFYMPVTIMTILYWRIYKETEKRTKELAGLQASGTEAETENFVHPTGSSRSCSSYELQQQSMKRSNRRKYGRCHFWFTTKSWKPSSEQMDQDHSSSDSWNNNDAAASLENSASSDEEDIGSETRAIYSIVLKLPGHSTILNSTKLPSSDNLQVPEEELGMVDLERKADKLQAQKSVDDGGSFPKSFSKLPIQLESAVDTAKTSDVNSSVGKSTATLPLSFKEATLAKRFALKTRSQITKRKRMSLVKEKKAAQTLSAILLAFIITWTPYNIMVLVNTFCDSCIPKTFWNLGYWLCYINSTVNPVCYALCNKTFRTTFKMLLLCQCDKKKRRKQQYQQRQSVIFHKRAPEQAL

The target in assay [4] is T1, Muscarinic acetylcholine receptor M2. In words: Antagonist activity against human cloned muscarinic M2 receptor expressed in CHO cells assessed as inhibition of acetylcholine-induced calcium mobilization by FLIPR. The format is functional, cell-based.
Assay [5] concerns Mus musculus. As to the kind of experiment: Bronchoprotection in Balb/C mouse bronchoconstriction model assessed as inhibition of aerosolized methacholin-induced bronchoconstriction at 5 ug administered intranasally 24 hrs before methacholin challenge. In kind it is functional.
The target of assay [6] is T3, Muscarinic acetylcholine receptor M3. As to the kind of experiment: Agonist activity at human cloned muscarinic M3 receptor expressed in CHO cells assessed as effect on calcium mobilization by FLIPR. In kind it is functional, cell-based. In short, it runs like this:
as §2
Target sequence in this assay (P20309 whole entry, looked up): as the sequence (P20309 whole entry) above

For assay [7], the target named is T1, Muscarinic acetylcholine receptor M2. In words: Displacement of [3H]N-methyl Scopolamine from human cloned muscarinic M2 receptor expressed in CHO cell membrane. The format is cell membranes. The method in brief: (§3)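 SPA format with CHO cell membrane preparations bearing human M1 or M2 receptor; competition versus 0.5 nM [3H]-N-methyl scopolamine; Ki reported; mean of two or more independent assays.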
On the technique in general: In a radioligand displacement assay an active substance lowers the binding of a labelled ligand.

In assay [8] the target is T3, Muscarinic acetylcholine receptor M3. As to the kind of experiment: Antagonist activity against human cloned muscarinic M3 receptor expressed in CHO cells assessed as inhibition of acetylcholine-induced calcium mobilization by FLIPR. The format is functional, cell-based.
Target sequence in this assay (P20309 whole entry): as above
The target of assay [9] is T4, Muscarinic acetylcholine receptor M1 (Homo sapiens) (UniProt P11229).
T4 sequence (whole entry): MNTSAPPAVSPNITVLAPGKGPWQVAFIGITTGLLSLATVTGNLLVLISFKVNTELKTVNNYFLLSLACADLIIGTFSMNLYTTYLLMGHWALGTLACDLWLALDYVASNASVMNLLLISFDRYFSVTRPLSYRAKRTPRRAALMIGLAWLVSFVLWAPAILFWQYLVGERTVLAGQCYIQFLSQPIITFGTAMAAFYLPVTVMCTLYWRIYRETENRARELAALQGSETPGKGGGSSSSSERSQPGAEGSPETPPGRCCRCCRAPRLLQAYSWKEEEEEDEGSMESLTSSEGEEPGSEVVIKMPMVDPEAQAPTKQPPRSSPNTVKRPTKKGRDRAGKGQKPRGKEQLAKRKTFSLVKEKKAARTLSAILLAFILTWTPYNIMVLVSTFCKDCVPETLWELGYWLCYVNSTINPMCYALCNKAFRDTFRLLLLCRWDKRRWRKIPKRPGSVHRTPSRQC
In words: Agonist activity at human cloned muscarinic M1 receptor expressed in CHO cells assessed as effect on calcium mobilization by FLIPR. The format is functional, cell-based. In short, it runs like this: as §2

Assay [10] addresses T5, Muscarinic acetylcholine receptor M1 (Homo sapiens, UniProt P11229).
T5 sequence (P11229 whole entry): T4 sequence (whole entry)
In words: Displacement of [3H]N-methyl Scopolamine from human cloned muscarinic M1 receptor expressed in CHO cell membrane. In kind it is cell membranes. In short, it runs like this:
as §3

Assay [11] deals with T5, Muscarinic acetylcholine receptor M1. In words: Antagonist activity against human cloned muscarinic M1 receptor expressed in CHO cells assessed as inhibition of acetylcholine-induced calcium mobilization by FLIPR. The format is functional, cell-based.
For assay [12], the target named is T3, Muscarinic acetylcholine receptor M3. As to the kind of experiment: Displacement of [3H]N-methyl Scopolamine from human cloned muscarinic M3 receptor expressed in CHO cell membrane. In kind it is cell membranes. The method in brief: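 SPA-format competition binding on membranes from CHO cells expressing the human M3 receptor, against 0.5 nM [3H]-N-methyl scopolamine. Ki values are the mean of two or more independent assays.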
Target sequence in this assay (P20309 whole entry): as the sequence (P20309 whole entry) above

The target in assay [13] is T5, Muscarinic acetylcholine receptor M1. In words: Antagonist activity against human cloned muscarinic M1 receptor expressed in CHO cells assessed as inhibition of acetylcholine-induced calcium mobilization by measuring ratio of acetylcholine EC50 in presence and absence of compound by FLIPR assay. The format is functional, cell-based. The following applies: read-out: pA2 (converted). In short, it runs like this:
as §1

Activity calls are given as the source filed them. The calls are words filed in the database; no cut-off is given here. Bounds are passed on as bounds.

A word on the IC50: it is the point on the concentration scale where inhibition reaches its midpoint. For orientation: Ki means a dissociation constant, usually derived from enzyme kinetics or from competition with a known ligand. In the case of `CN1[C@@H]2CC[C@H]1C[C@@H](CC(C#N)(c1ccccc1)c1ccccc1)C2`, the Kb in assay [1] is 0.316 nM; in assay [3], 0.0631 nM; in assay [13], 0.0158 nM. The result in assay [2], in [6] and in assay [9] was inactive. For the same molecule, the IC50 in [4], in [8] and in assay [11] was below 10 nM each time. The “inhibition (INH)” value in [5] was found to be 11%. The Ki in assay [7] is 0.501 nM; in [10], 0.1 nM; in assay [12], 0.158 nM.

Take `CN1[C@@H]2CC[C@H]1C[C@@H](CC(C(=O)O)(c1ccccc1)c1ccccc1)C2`: the outcome in [2], in [6] and in [9] was inactive. In addition, the IC50 came out at 240 nM in [4], 687 nM in assay [8] and 277 nM in assay [11].

With `C[N+]1(C)[C@@H]2CC[C@H]1C[C@@H](CC(O)(c1ccccc1)c1ccccc1)C2.[Br-]`, the Kb in [1] is 0.501 nM; in assay [3], 0.501 nM; in assay [13] it was 0.251 nM. Besides, the result in assay [2], in assay [6] and in assay [9] was inactive. The IC50 in [4], in [8] and in assay [11] was below 10 nM throughout. The “inhibition (INH)” value in [5] was found to be 34%. Besides, the Ki in [7] is 3.98 nM; in [10], 1.58 nM; in assay [12], 3.16 nM.

In the case of `CC(=O)NCC(C[C@H]1C[C@H]2CC[C@@H](C1)N2C)(c1ccccc1)c1ccccc1`, the result in assay [2], in assay [6] and in [9] was inactive. Further, the results for the IC50 in [4], in [8] and in assay [11] were 3480 nM, 2900 nM and 2200 nM, respectively.

Take `CN1[C@@H]2CC[C@H]1C[C@@H](CC(CNC(N)=O)(c1ccccc1)c1ccccc1)C2`: the result in [2], in [6] and in [9] was inactive. Also, the IC50 turned out to be 5340 nM in [4], 6400 nM in assay [8] and 3830 nM in assay [11].

As for `CN1[C@@H]2CC[C@H]1C[C@@H](CC(c1ccccc1)(c1ccccc1)c1ccccc1)C2`, the outcome in assay [2], in assay [6] and in [9] was inactive. Besides, the IC50 in assay [4] was 1200 nM; in assay [8], 206 nM; in assay [11] it was 105 nM.

Consider `CN1[C@@H]2CC[C@H]1C[C@@H](CC(CNS(C)(=O)=O)(c1ccccc1)c1ccccc1)C2`, for which the outcome in [2], in assay [6] and in assay [9] was inactive. Also, the IC50 in assay [4] is 2120 nM; in assay [8], 2730 nM; in assay [11], 1600 nM.

As to `C[N+]1(C)[C@@H]2CC[C@H]1C[C@@H](CC(CO)(c1ccccc1)c1ccccc1)C2.[Br-]`, the Kb in assay [1] is 5.01 nM; in assay [3] it was 3.16 nM; in assay [13], 1.58 nM. In addition, the result in assay [2], in assay [6] and in [9] was inactive. Besides, the 50% inhibitory concentration (IC50) in [4], in assay [8] and in assay [11] was below 10 nM each time. Also, the “inhibition (INH)” value in [5] worked out at 23%. Besides, the Ki in [7] is 3.98 nM; in [10], 1.26 nM; in assay [12], 2.51 nM.

With `CN1[C@@H]2CC[C@H]1C[C@@H](CC(C(=O)NCc1ccccc1)(c1ccccc1)c1ccccc1)C2`, the result in [2], in assay [6] and in assay [9] was inactive. Further, the IC50 in assay [4] stood at 545 nM; in [8] it was 839 nM; in assay [11] it was 596 nM.

`CN1[C@@H]2CC[C@H]1C[C@@H](CC(CNS(=O)(=O)c1ccccc1)(c1ccccc1)c1ccccc1)C2`: the result in assay [2], in assay [6] and in assay [9] was inactive. The IC50 in [4] was 458 nM; in assay [8], 1060 nM; in assay [11], 770 nM.

As to `CCNC(=O)NCC(C[C@H]1C[C@H]2CC[C@@H](C1)N2C)(c1ccccc1)c1ccccc1`, the outcome in assay [2], in [6] and in assay [9] was inactive. Moreover, the IC50 in [4] worked out at 1550 nM; in assay [8], 1940 nM; in assay [11], 1280 nM.

`CN1[C@@H]2CC[C@H]1C[C@@H](CC(CO)(c1ccccc1)c1ccccc1)C2`: the Kb in [1] is 6.31 nM; in assay [3] it was 3.98 nM; in assay [13], 1.26 nM. For the same molecule, the result in [2], in [6] and in assay [9] was inactive. The IC50 in assay [4], in [8] and in [11] was below 10 nM each time. The “inhibition (INH)” value in [5] came out at 15%. Further, the results for the Ki in [7], in assay [10] and in assay [12] were 12.6 nM, 1 nM and 2.51 nM, respectively.

In the case of `CN1[C@@H]2CC[C@H]1C[C@@H](CC(CNC(=O)NCc1ccccc1)(c1ccccc1)c1ccccc1)C2`, the outcome in assay [2], in [6] and in [9] was inactive. The IC50 in assay [4] stood at 1270 nM; in assay [8], 1340 nM; in assay [11], 1020 nM.
